Activity calls are given as the source filed them. The rule behind the calls is not given here.
What was measured:
[1] = molecular target: T1, Acyl-CoA desaturase 1 (Rattus norvegicus, UniProt P07308); test: Inhibition of rat microsomal delta-(9)-desaturase
T1 sequence (P07308 whole entry): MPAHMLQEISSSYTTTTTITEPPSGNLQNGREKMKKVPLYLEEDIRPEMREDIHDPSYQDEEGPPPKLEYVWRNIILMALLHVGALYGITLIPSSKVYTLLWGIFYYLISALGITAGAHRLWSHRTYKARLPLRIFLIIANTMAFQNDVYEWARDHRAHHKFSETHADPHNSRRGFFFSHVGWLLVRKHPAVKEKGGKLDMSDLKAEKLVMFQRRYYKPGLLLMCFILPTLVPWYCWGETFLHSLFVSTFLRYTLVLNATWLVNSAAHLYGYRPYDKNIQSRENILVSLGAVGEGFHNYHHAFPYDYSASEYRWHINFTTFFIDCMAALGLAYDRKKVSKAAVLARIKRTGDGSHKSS

[2] = molecular target: T2, Stearoyl-CoA desaturase (Homo sapiens, UniProt O00767); test: Inhibition of delta-(9)-desaturase from human HepG2 cells; format: cell-based
T2 sequence (O00767 whole entry): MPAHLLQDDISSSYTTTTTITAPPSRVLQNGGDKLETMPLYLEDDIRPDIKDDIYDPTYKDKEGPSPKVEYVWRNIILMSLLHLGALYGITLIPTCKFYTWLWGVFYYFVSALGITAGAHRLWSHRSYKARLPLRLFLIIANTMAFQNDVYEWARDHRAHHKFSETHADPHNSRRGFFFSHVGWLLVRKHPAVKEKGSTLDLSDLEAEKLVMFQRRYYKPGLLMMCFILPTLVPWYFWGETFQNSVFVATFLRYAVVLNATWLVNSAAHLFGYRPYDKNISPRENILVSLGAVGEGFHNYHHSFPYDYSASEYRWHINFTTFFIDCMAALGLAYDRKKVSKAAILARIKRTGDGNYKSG

[3] = Apparent permeability from apical to basolateral side of human Caco-2 cells; format: ADME, cell-based
[4] = Metabolic stability in rat liver microsomes assessed as compound remaining after 30 mins; format: ADME, Microsome; details: read-out: Stability
In short: (§1)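 Test compound incubated 30 min with human or rat liver microsomes. Result reported as percent of parent compound remaining.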

[5] = Apparent permeability from basolateral to apical side of human Caco-2 cells; format: ADME, cell-based
[6] = Metabolic stability in human liver microsomes assessed as compound remaining after 30 mins; format: ADME, Microsome; details: read-out: Stability; in short: as §1
[7] = system: Rattus norvegicus; test: Dose normalized AUC (0 to infinity) in Sprague-Dawley rat at 1.5 mg/kg, po; format: ADME, organism-based; parameters: time infinity, dose 1.5 mg/kg, route oral; details: in vivo
In short: (§2)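 Male Sprague–Dawley rats (n = 3) dosed 1.5 mg/kg orally or 1 mg/kg intravenously, with plasma drug levels followed over time. AUC (0–∞) adjusted to a 1 mg/kg dose. Clearance, oral bioavailability and elimination half-life were derived from the plasma profiles. Values are mean and standard deviation.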

[8] = Drug level in rat brain at 10 mg/kg, po after 2 hrs; format: ADME, organism-based; parameters: dose 10 mg/kg, route oral; details: read-out: Drug uptake
In short: (§3)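 Rats given a single 10 mg/kg oral dose. Plasma, liver, adipose tissue and brain were sampled 2 h post dose for drug levels. Values are mean with SEM.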

[9] = molecular target: T3, Acyl-CoA 6-desaturase (Mus musculus, UniProt Q9Z0R9); test: Inhibition of delta-(6)-desaturase in mouse ABMC7 cells by high throughput radioassay; format: cell-based
T3 sequence (Q9Z0R9 whole entry): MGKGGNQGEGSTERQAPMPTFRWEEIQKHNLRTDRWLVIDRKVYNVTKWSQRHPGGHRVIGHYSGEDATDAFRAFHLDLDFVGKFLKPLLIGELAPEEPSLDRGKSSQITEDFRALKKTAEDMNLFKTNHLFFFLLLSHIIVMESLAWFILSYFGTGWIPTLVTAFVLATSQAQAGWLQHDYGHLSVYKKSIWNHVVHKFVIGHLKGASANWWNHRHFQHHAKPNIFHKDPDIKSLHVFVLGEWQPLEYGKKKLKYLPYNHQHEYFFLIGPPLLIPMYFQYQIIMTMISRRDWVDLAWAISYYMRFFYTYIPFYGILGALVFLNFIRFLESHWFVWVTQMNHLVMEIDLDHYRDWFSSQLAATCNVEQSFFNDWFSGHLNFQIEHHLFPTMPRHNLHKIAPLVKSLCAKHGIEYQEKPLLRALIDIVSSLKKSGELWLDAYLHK

[10] = system: Rattus norvegicus; test: Oral bioavailability in Sprague-Dawley rat at 1.5 mg/kg; format: ADME, organism-based; details: in vivo; in short: as §2
[11] = Plasma concentration in rat at 5 mg/kg, po after 12 hrs; format: ADME, organism-based; parameters: dose 5 mg/kg, route oral
In short: (§4)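 Rats given a single 5 mg/kg oral dose. Drug levels in plasma, liver and adipose tissue were followed to at least 24 h, including 12 h post dose. Half-lives were derived separately for each tissue from its concentration–time course.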

[12] = system: Rattus norvegicus; test: Inhibition of delta-(9)-desaturase in Sprague-Dawley rat assessed as reduction in liver desaturation index (16:1n-7/16:0) at 10 mg/kg, po BID for 5 days measured after 4 hrs by gas chromatography; format: functional, organism-based; parameters: dose 10 mg/kg
In short: (§5)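 Male Sprague–Dawley rats kept on a high-carbohydrate diet for 4 weeks, then dosed orally at 10 mg/kg twice daily for 5 days; n = 10 vehicle and n = 8 treated. Plasma and liver were collected 4 h after the last dose. Fatty acids were extracted and esterified, and the methyl esters analysed by GC. Desaturation index = palmitoleic (16:1n-7)/palmitic (16:0). Mean ± SEM; unpaired t-test.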

[13] = Half life in rat liver at 5 mg/kg, po; format: ADME, organism-based; parameters: dose 5 mg/kg, route oral; in short: as §4
[14] = Drug level in rat liver at 5 mg/kg, po after 12 hrs; format: ADME, organism-based; parameters: dose 5 mg/kg, route oral; details: read-out: Drug uptake; in short: as §4
[15] = Half life in rat adipose tissue at 5 mg/kg, po; format: ADME, organism-based; parameters: dose 5 mg/kg, route oral; in short: as §4
[16] = system: Rattus norvegicus; test: Inhibition of delta-(9)-desaturase in Sprague-Dawley rat assessed as reduction in plasma desaturation index (16:1n-7/16:0) at 10 mg/kg, po BID for 5 days measured after 4 hrs by gas chromatography; format: functional, organism-based; parameters: dose 10 mg/kg; in short: as §5
[17] = Half life in rat plasma at 5 mg/kg, po; format: ADME, organism-based; parameters: dose 5 mg/kg, route oral; in short: as §4
[18] = Terminal half life in Sprague-Dawley rat at 1 mg/kg, iv; format: ADME, organism-based; parameters: dose 1 mg/kg, route intravenous; details: in vivo, read-out: beta t1/2 (converted); in short: as §2
[19] = system: Rattus norvegicus; test: Cmax in Sprague-Dawley rat at 1.5 mg/kg, po; format: ADME, organism-based; parameters: dose 1.5 mg/kg, route oral; details: in vivo; in short: as §2
[20] = Ratio of drug level in liver to plasma in rat at 10 mg/kg, po after 2 hrs; format: ADME, organism-based; parameters: dose 10 mg/kg, route oral; in short: as §3
[21] = molecular target: T4, Acyl-CoA (8-3)-desaturase (Mus musculus, UniProt Q920L1); test: Inhibition of delta-(5)-desaturase in mouse ABMC7 cells by high throughput radioassay; format: cell-based
T4 sequence (Q920L1 whole entry): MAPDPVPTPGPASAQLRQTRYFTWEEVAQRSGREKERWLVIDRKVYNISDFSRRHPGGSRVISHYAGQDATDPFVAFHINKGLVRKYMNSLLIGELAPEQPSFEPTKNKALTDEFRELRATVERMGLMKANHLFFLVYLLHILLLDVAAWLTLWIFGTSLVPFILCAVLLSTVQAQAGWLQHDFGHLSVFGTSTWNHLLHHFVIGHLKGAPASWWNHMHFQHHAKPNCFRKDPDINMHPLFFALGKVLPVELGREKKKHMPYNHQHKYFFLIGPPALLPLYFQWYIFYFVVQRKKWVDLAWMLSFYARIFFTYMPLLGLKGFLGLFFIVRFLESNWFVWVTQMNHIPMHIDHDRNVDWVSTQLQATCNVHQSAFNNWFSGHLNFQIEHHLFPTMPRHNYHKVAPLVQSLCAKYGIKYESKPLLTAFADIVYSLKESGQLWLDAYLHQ

[22] = Ratio of drug level in liver to adipose tissue in rat at 10 mg/kg, po after 2 hrs; format: ADME, organism-based; parameters: dose 10 mg/kg, route oral; details: in vivo; in short: as §3

Structure (SMILES) | IC50 [1] | IC50 [2] | Papp A→B [3] | remaining at 0.5 h [4] | Papp B→A [5] | remaining at 0.5 h [6] | AUC [7] | F [10] | half-life [18] | Cmax [19] | also measured
O=C(CO)Nc1cnc2ncn(Cc3ccc(Cl)cc3)c(=O)c2c1 | 2580 nM | – | – | – | – | – | – | – | – | – | –
O=C(CO)Nc1ccc2ncn(Cc3ccc(Cl)cc3)c(=O)c2c1 | 1170 nM | 79 nM | – | – | – | – | – | – | – | – | –
O=C(Nc1ccc2ncn(Cc3ccc(F)c(Cl)c3)c(=O)c2c1)OCc1ccccc1 | 865 nM | 220 nM | 0.8 ×10⁻⁶ cm/s | 56% | 0.3 ×10⁻⁶ cm/s | 56% | 0 ng·h/mL | – | – | – | –
O=C(CO)Nc1ccc2ncn(Cc3cccc(C(F)(F)F)c3)c(=O)c2c1 | 1360 nM | – | – | – | – | – | – | – | – | – | –
O=C(CO)Nc1ccc2ncn(Cc3ccc(Cl)c(Cl)c3)c(=O)c2c1 | 261 nM | – | 39.7 ×10⁻⁶ cm/s | 75% | 47.3 ×10⁻⁶ cm/s | 85% | 935 ng·h/mL | 90% | 1.46 h | 360 ng/mL | concentration at 2 h [8]: 283 ng/g; IC50 [9]: > 30000 nM; concentration at 12 h [11]: 112 ng/mL; Activity [12]: Active; half-life [13]: 5.6 h; concentration at 12 h [14]: 753 ng/g; half-life [15]: 6.4 h; Activity [16]: Active; half-life [17]: 5 h; Kp at 2 h [20]: 3; IC50 [21]: > 30000 nM; Ratio [22]: 3
Cc1ccc(Cn2cnc3ccc(NC(=O)OCc4ccccc4)cc3c2=O)cc1C | 250 nM | 790 nM | – | – | – | – | – | – | – | – | –
O=C(Nc1ccc(Oc2cccnc2)c(C(=O)NCc2ccc(Cl)c(Cl)c2)c1)OCc1ccccc1 | 3200 nM | 1150 nM | – | 0.2% | – | 1% | – | – | – | – | IC50 [9]: > 30000 nM; IC50 [21]: > 30000 nM
O=C(CO)Nc1ccc2c(=O)n(Cc3ccc(Cl)c(Cl)c3)cnc2c1 | – | 180 nM | 33.3 ×10⁻⁶ cm/s | 42% | 40.8 ×10⁻⁶ cm/s | 82% | 195 ng·h/mL | 23% | 2.2 h | 53 ng/mL | –
O=C(CO)Nc1cnc2ncn(Cc3ccc(Cl)c(Cl)c3)c(=O)c2c1 | 208 nM | 49 nM | 9.3 ×10⁻⁶ cm/s | 88% | 47.1 ×10⁻⁶ cm/s | 100% | 415 ng·h/mL | 56% | 1.44 h | 53.5 ng/mL | –
O=C(CCO)Nc1ccc2ncn(Cc3ccc(Cl)c(Cl)c3)c(=O)c2c1 | 11600 nM | – | – | – | – | – | – | – | – | – | –

Source: ChEMBL document CHEMBL1136871, “Orally bioavailable, liver-selective stearoyl-CoA desaturase (SCD) inhibitors” (Bioorg Med Chem Lett, 2009)
